This is an account of results in ChEMBL document CHEMBL3813598, “Development of hydroxy-based sphingosine kinase inhibitors and anti-inflammation in dextran sodium sulfate induced colitis in mice” (Bioorg Med Chem, 2016).

Activity calls are given as the source filed them. No cut-off for these calls is given here.

In one test the target is T1, Sphingosine kinase 2 (Homo sapiens, UniProt Q9NRA0).
T1 sequence (Q9NRA0 whole entry): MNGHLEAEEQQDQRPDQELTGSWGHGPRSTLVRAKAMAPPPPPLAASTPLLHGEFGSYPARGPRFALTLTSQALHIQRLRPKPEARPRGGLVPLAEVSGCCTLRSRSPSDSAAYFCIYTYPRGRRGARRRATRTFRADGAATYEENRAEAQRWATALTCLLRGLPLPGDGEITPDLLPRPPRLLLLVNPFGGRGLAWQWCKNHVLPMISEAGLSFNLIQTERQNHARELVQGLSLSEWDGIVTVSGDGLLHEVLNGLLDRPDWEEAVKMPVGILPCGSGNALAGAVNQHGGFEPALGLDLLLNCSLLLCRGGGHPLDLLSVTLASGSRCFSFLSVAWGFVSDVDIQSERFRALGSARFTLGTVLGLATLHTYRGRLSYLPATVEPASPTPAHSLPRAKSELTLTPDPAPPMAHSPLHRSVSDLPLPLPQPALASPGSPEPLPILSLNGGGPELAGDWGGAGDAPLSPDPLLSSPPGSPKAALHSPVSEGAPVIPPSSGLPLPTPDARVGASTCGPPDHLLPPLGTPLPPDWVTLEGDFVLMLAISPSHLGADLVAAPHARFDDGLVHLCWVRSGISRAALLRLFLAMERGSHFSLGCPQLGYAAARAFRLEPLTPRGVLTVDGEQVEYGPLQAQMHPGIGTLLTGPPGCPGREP
Kind of test: Inhibition of GST-tagged full length human recombinant SPHK2 expressed in baculovirus using sphingosine as substrate preincubated for 10 mins measured after 1 hr by ADP-quest assay. The essentials: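 Human recombinant SphK1 or SphK2 with sphingosine substrate and ATP, tested in 384-well format. Enzyme was preincubated with compound for 10 min, then the reaction ran at 28 °C for 1 h. ADP Quest reagents A and B were added for 30 min at room temperature. Fluorescence was read at Ex 530/Em 590 nm. Values are mean of n = 3 in triplicate.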

Test [1] concerns Mus musculus. As to the kind of experiment: Antiinflammatory activity in DSS- induced C57BL/6 mouse colon colitis model assessed as mucosal/submucosal lesion at 10 mg/kg, ip after 24 hrs by hematoxylin/eosin staining based assay. The test is classed as functional, organism-based. An outline of the steps:
(§1)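 Colitis induced in female C57BL/6 mice as 2.5% DSS in drinking water for 5 days, then 5 days of water. Dosing ip or 5-ASA ig until sacrifice at day 10. Colons fixed in 10% buffered formalin (pH 7.4) for at least 24 h. Sections scored for cellular infiltration, mucosal lesion and crypt damage to give a histologic score.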

Test [2] has as its system Mus musculus. Kind of test: Antiinflammatory activity in DSS- induced C57BL/6 mouse colitis model assessed as colon length at 5 mg/kg, ip after 10 days (reference value: 45.68 +/- 1.34 mm). The class given is functional. An outline of the steps: (§2)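 Female C57BL/6 mice, 6–8 weeks, randomized into five groups. Colitis induced by 2.5% w/v DSS in drinking water for 5 days, then 5 days of normal water. Test agent given ip at 5 or 10 mg/kg, or 5-ASA ig at 50 mg/kg, until study end. Controls were water plus vehicle and DSS plus vehicle. Body weight recorded daily; colon length taken at sacrifice on day 10. Mean ± SD, n = 10.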

Test [3] relates to Mus musculus. As to the kind of experiment: Antiinflammatory activity in DSS- induced C57BL/6 mouse colon colitis model assessed as degeneration/necrosis of crypt cells at 10 mg/kg, ip after 24 hrs by hematoxylin/eosin staining based assay. The class given is functional, organism-based. The essentials:
as §1

Test [4] concerns Mus musculus. As to the kind of experiment: Antiinflammatory activity in DSS- induced C57BL/6 mouse colitis model assessed as colon length at 10 mg/kg, ip after 10 days (reference value: 45.68 +/- 1.34 mm). The test is classed as functional. An outline of the steps:
as §2

The subject of test [5] is Mus musculus. Kind of test: Antiinflammatory activity in DSS- induced C57BL/6 mouse colon colitis model assessed as cellular infiltration of mononuclear macrophages/neutrophils at 10 mg/kg, ip after 24 hrs by hematoxylin/eosin staining based assay. The test is classed as functional, organism-based. The essentials: as §1
The test system of test [6] is Mus musculus. As to the kind of experiment: Antiinflammatory activity in DSS- induced C57BL/6 mouse colon colitis model assessed as inhibition of IL6 expression at 5 to 10 mg/kg, ip after 24 hrs by hematoxylin staining based assay. The class given is functional, organism-based. An outline of the steps: (§3)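 Colons come from the same DSS model, fixed in 10% buffered formalin for at least 24 h. Paraffin sections were deparaffinized. Antigen was retrieved in 10 mM sodium citrate with 0.1% Tween 20 at 100 °C for 20 min. Primary antibody was applied in PBS with 5% BSA and 10% goat serum, then HRP polymer at room temperature for 30 min. Detection was DAB with hematoxylin counterstain. IL-6 and COX-2 positive labeling was counted automatically. Mean ± SD.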

Test [7] concerns Mus musculus. As to the kind of experiment: Antiinflammatory activity in DSS- induced C57BL/6 mouse colitis model assessed as change in body weight at 5 to 10 mg/kg, ip after 7 days. The class given is functional, organism-based. An outline of the steps: as §2
A further test has as its target Sphingosine kinase 1 (Homo sapiens, UniProt Q9NYA1). As to the kind of experiment: Inhibition of GST-tagged full length human recombinant SPHK1 expressed in baculovirus using sphingosine as substrate preincubated for 10 mins measured after 1 hr by ADP-quest assay.
The test system of test [8] is Mus musculus. As to the kind of experiment: Antiinflammatory activity in DSS- induced C57BL/6 mouse colitis model assessed as body weight at 5 mg/kg, ip after 10 days (reference value: 15.69 +/- 0.65 g). The test is classed as functional. The essentials:
as §2

In test [9] the test system is Mus musculus. Kind of test: Antiinflammatory activity in DSS- induced C57BL/6 mouse colon colitis model assessed as inhibition of COX2 expression at 5 to 10 mg/kg, ip after 24 hrs by hematoxylin staining based assay. The class given is functional, organism-based. The essentials:
as §3

Test [10] deals with Mus musculus. Kind of test: Antiinflammatory activity in DSS- induced C57BL/6 mouse colitis model assessed as body weight at 10 mg/kg, ip after 10 days (reference value: 15.69 +/- 0.65 g). The test is classed as functional. The essentials: as §2
In test [11] the test system is Mus musculus. As to the kind of experiment: Antiinflammatory activity in DSS- induced C57BL/6 mouse colon colitis model assessed as inhibition of IL6 expression at 50 mg/kg, ig after 24 hrs by hematoxylin staining based assay. The test is classed as functional, organism-based. The essentials: as §3
Test [12] concerns Mus musculus. Kind of test: Antiinflammatory activity in DSS- induced C57BL/6 mouse colitis model assessed as body weight at 50 mg/kg, ig after 10 days (reference value: 15.69 +/- 0.65 g). The test is classed as functional. The essentials: as §2
Test [13] relates to Mus musculus. As to the kind of experiment: Antiinflammatory activity in DSS- induced C57BL/6 mouse colitis model assessed as colon length at 50 mg/kg, ig after 10 days (reference value: 45.68 +/- 1.34 mm). The class given is functional. The essentials: as §2
The subject of test [14] is Mus musculus. Kind of test: Antiinflammatory activity in DSS- induced C57BL/6 mouse colitis model assessed as change in body weight at 50 mg/kg, ig after 7 days. The test is classed as functional, organism-based. An outline of the steps:
as §2

Test [15] deals with Mus musculus. Kind of test: Antiinflammatory activity in DSS- induced C57BL/6 mouse colon colitis model assessed as degeneration/necrosis of crypt cells at 50 mg/kg, ig after 24 hrs by hematoxylin/eosin staining based assay. The test is classed as functional, organism-based. The essentials:
as §1

In test [16] the test system is Mus musculus. Kind of test: Antiinflammatory activity in DSS- induced C57BL/6 mouse colon colitis model assessed as inhibition of COX2 expression at 50 mg/kg, ig after 24 hrs by hematoxylin staining based assay. The class given is functional, organism-based. An outline of the steps:
as §3

The test system of test [17] is Mus musculus. As to the kind of experiment: Antiinflammatory activity in DSS- induced C57BL/6 mouse colon colitis model assessed as cellular infiltration of mononuclear macrophages/neutrophils at 50 mg/kg, ig after 24 hrs by hematoxylin/eosin staining based assay. The class given is functional, organism-based. The essentials:
as §1

Test [18] deals with Mus musculus. As to the kind of experiment: Antiinflammatory activity in DSS- induced C57BL/6 mouse colon colitis model assessed as mucosal/submucosal lesion at 50 mg/kg, ig after 24 hrs by hematoxylin/eosin staining based assay. The test is classed as functional, organism-based. The essentials:
as §1

Sphingosine kinase 1, sequence (Q9NYA1 whole entry): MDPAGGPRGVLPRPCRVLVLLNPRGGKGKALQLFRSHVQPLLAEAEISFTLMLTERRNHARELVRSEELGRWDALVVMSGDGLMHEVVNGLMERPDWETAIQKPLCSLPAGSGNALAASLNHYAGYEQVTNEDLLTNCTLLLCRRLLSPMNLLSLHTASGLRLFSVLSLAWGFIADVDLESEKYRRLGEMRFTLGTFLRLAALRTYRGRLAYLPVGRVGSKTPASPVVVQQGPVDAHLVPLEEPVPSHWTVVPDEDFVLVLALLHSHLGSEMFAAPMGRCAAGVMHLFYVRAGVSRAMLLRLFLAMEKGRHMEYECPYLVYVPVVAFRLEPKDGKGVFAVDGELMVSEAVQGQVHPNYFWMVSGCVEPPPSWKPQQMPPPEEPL

In general, IC50 refers to the midpoint of a concentration-inhibition curve. In the case of `COc1cccc(COc2ccc(/C=N/NC(=O)c3cc(O)c(O)c(O)c3)cc2)c1`, the IC50 at Sphingosine kinase 2 was 2.17 µM; at Sphingosine kinase 1 it was 4.36 µM. The outcome with Mus musculus [1], in the test with Mus musculus [3] and in the test with Mus musculus [5] was Active. Also, the Activity with Mus musculus [2] came out at 53.04 mm; in the test with Mus musculus [4], 51.41 mm; in the test with Mus musculus [8], 17.1 g; in the test on Mus musculus [10], 17.5 g. The inhibition entry in the test on Mus musculus [6] and with Mus musculus [9] was “Active” each time. Moreover, in the test with Mus musculus [7], the outcome was inactive.

For the molecule `Nc1ccc(O)c(C(=O)O)c1` [MESALAMINE], the inhibition entry with Mus musculus [11] and in the test on Mus musculus [16] was “Active” each time. The figures for the Activity in the test on Mus musculus [12] and in the test with Mus musculus [13] were 18.32 g and 53.4 mm, respectively. Besides, the result in the test with Mus musculus [14] was inactive. For the same molecule, the outcome with Mus musculus [15], in the test with Mus musculus [17] and with Mus musculus [18] was Active.
